An excerpt weighted towards active compounds, which were near 1.3% of everything screened.
FAS-TE inh: FAS thioesterase domain inhibitors, primary screen, biochemical, fluorescence intensity, uHTS; Fatty acid synthase (Homo sapiens), P49327; recombinant FAS-TE, OMFH fluorogenic substrate, fluorescence endpoint; inhibition, % at 15 µM; hit rate 0.67% among 360,000; AID 602261, 2012;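 active = compounds whose normalised, plate-corrected inhibition of enzyme fluorescence in the single-dose primary screen is 50% or more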;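 also: 0% = DMSO with enzyme and 100% = substrate without enzyme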
DAGLB inhibitor: DAGLB lipase inhibitors, primary screen, biochemical, fluorescence, HTS | Diacylglycerol lipase-beta (Homo sapiens), Q8NCG7 | HEK293T DAGLB membrane lysate, EnzChek fluorogenic substrate | inhibition, % at 5.17 µM | hit rate 0.059% among 340,000 | AID 504411, 2011; in the data active = inhibition above about 34%;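 also: 0% = enzyme with vehicle and 100% = wells lacking enzyme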
Target sequence (Q8NCG7 whole entry, looked up): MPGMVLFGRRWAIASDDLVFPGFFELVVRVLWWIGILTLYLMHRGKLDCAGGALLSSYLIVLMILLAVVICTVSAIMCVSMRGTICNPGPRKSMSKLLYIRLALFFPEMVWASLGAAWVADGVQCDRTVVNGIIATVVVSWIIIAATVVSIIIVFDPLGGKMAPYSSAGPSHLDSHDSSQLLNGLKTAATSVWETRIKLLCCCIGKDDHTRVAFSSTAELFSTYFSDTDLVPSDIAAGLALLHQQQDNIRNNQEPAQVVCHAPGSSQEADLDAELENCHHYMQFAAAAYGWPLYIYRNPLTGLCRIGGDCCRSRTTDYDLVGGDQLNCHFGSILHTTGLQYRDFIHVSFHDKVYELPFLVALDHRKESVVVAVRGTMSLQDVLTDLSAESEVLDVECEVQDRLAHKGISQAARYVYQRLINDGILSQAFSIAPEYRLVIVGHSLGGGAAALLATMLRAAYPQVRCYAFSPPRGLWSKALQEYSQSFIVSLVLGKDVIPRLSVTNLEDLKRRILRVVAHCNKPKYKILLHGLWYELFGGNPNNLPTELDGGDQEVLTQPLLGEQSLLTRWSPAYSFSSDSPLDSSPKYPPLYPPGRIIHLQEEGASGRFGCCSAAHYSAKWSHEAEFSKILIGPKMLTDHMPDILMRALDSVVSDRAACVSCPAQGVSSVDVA
SKN-1 block: suppressors of acrylamide-induced Pgst-4::GFP reporter in worms, primary screen, SKN-1 inhibitor project, whole organism, uHTS, GFP/RFP fluorescence ratio, strain VP596; C. elegans VP596 Pgst-4::GFP/RFP ratio, 24 h; inhibition, % at 21.8 µM; hit rate 0.49% among 360,000; AID 624304, 2012;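 active = interference check ratio from 0.5 to 1.5 plus GFP to RFP signal ratio inhibition reaching or exceeding a fixed threshold, cut at about 30% in these data, passing the limit was not always enough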
hiPSC survival: enhancers of single-cell hiPSC survival, primary screen, ATPlite luminescence; 100% = ROCK inhibitor wells, 0% = DMSO; survival enhancement, % at 20 µM; hit rate 0.044% among 360,000; AID 602274, 2012; in the data active = survival enhancement above about 18%;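 also: cells exposed to compounds for 16 hours before the ATP read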
MT1-MMP act inh: blockers of MT1-MMP proenzyme processing, primary screen, HT1080 RFP-PRO-GFP cells, GFP/RFP fluorescence; hit rate 0.061% among 360,000; GFP/RFP ratio fluorescence, overnight; percent of plate control window, DMSO zero; AID 651647, 2012; GFP/RFP ratio change, % at 20 µM; Matrix metalloproteinase-14 (Homo sapiens), P50281;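 active = GFP/RFP ratio change of at least 30% with cell ATP level not reduced by more than half and red fluorescence within 50% of control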
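Test system: HT1080 RFP-PRO-GFP cells; Benchmarks: DMSO and RFP-L50D-GFP cell wells; Timing: cells overnight before dosing, compound overnight, 37 °C, 5% CO2; Compound: one 20 µM compound dose with 1% DMSO; Read-out: GFP/RFP fluorescence ratio.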
* marks the source's active call; other numbers are inactive results; / = no result shown.

SMILES	FAS-TE inh	DAGLB inhibitor	SKN-1 block	hiPSC survival	MT1-MMP act inh
Oc1cc2c(cc1O)[C@H]1c3ccc(O)c(O)c3OC[C@@]1(O)C2	0	0	37*	-2	21
N#Cc1ccccc1NC(=O)Nc1ccc(Cl)cc1	2	1	0	4	3
CCCCN1C(=O)C(CC(=O)NCCCCc2ccccc2)CC(C(=O)N(C)C)=C1C (centres undefined)	-6	1	-4	1	4
CC(C)N1C(=O)c2ccccc2NC(=O)C1C(=O)NCc1cccc(C(F)(F)F)c1 (centres undefined)	/	/	-3	/	1
OC(c1cc(F)cc(Cl)c1)c1ncc(-c2ccc(Cl)cc2)[nH]1 (centres undefined)	15	/	2	2	4
CCC1CSC(Nc2ccc(C(=O)/C=C/c3cccc(C)c3)cc2)=N1 (centres undefined)	33	1	54*	-2	-10
FC(F)Oc1ccc(C2N=C(c3ccccc3)NO2)cc1 (centres undefined)	-3	-3	34*	0	0
Brc1ccc(-c2noc(-c3ccccn3)n2)o1	-4	-3	66*	0	-2
COC(=O)c1cccc(CC2(C)C(=O)Nc3ccc(OC(F)(F)F)cc32)c1 (centres undefined)	10	/	37*	-3	4
CCCCOC(=O)Nc1ccc(N2CCOCC2)cc1	-6	1	14	-4	3
CCOC(=O)C1CCCN(C(=O)c2cc(F)ccc2C)CC1 (centres undefined)	-3	/	6	4	-1
O=C(Oc1cncc(Cl)c1)c1ccco1	0	1	39*	6	-5
CN(C)c1ccc2nc3ccc(=O)cc-3sc2c1	-9	-1	86	0	6
Cc1c(C(=O)Nc2cccc(C(F)(F)F)c2)oc2ccc(S(=O)(=O)N3CCOCC3)cc12	14	-2	36*	4	5
CCCC[C@@H]1CNC(=O)C(=O)N1CCCCC1CCCCC1	15	/	-9	-2	/
Cc1sc(NC(=O)c2ccco2)c(C(c2cccnc2)N2CCN(C)CC2)c1C (centres undefined)	-4	-1	17	-4	1
Cn1cc(Cc2ccc(C(=O)N3CCCCC3)cn2)c2ccccc21	0	/	15	-2	0
Cc1c(-c2csc(N)n2)c2ccccc2n1C	-8	-2	37*	-1	3
Cc1cc(/C=C(\C#N)C(=O)Nc2ccccc2)c(C)n1-c1ccc(C(=O)O)cc1	-7	1	-7	0	-3
O=C1C=CC(=O)c2c(O)c(N3CCN(CCOCCO)CC3)c(Br)c(O)c21	5	4	47*	6	-13
O=C(Nc1nc2ccccc2s1)c1cc(-c2ccco2)nc2ccccc12	18	3	5	-1	-6
COCC1CCN(C(=O)c2ccc3nc(Cc4cccc(Cl)c4)oc3c2)CC1	-4	-3	3	-2	2
C[C@@H]1CN([C@H](C)CO)C(=O)c2cc(Br)cnc2O[C@H]1CN(C)C(=O)Cc1ccccc1	-9	-1	-8	-1	8
Cc1ccc(NC(=O)COC(=O)C2(C)CC2(Cl)Cl)cc1S(=O)(=O)N1CCOCC1 (centres undefined)	4	2	41*	0	3
Cc1ccc(CSc2nc3ccccc3c(=O)n2Cc2ccco2)cc1	24	-12	38*	3	-2
Cc1onc(-c2c(F)cccc2Cl)c1C(=O)Nc1nc2ccccc2[nH]1	8	0	42*	8	4
Brc1ccc(-c2nc(-c3ccncc3)no2)cc1	-3	-1	12	-1	0
COc1ccc(Oc2c(Cl)cnn(-c3ccc(C)cc3)c2=O)cc1	9	-3	8	-6	-3
c1ccc(-c2nnc(CSc3nnc(-c4cccs4)o3)o2)cc1	-8	-4	1	5	-1

Compound activity from PubChem BioAssay.
